aDG glyco up: activators of alpha-DG glycosylation, primary screen, uHTS, Pro5-aDG cells, AlphaScreen | alpha-DG glycosylation AlphaScreen (IIH6); 0% Pro5, 100% B10-LARGE cell signal | activation, % at 10 µM | AID 624168, 2012 | 360,000 tested, 0.22% active;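 active = activation of at least 8% versus controls, or a plate z-score of at least 8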;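 also: Pro5 are CHO cells carrying HIG-tagged alpha-DG that lacks glycosylation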
NRP1-CendR mod: modulators of CendR peptide binding to NRP-1, primary screen, biochemical, fluorescence polarization, uHTS; FAM-RPARPAR peptide binding to NRP-1; Neuropilin-1 (Homo sapiens), O14786; 360,000 tested, 0.85% active; inhibition, % at 25 µM;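 active = inhibition or corrected inhibition above about 18%, plus a signal ratio from 0.5 to 1.5, limit read from the data, passing the limit was not always enough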
Target sequence (O14786 whole entry, looked up): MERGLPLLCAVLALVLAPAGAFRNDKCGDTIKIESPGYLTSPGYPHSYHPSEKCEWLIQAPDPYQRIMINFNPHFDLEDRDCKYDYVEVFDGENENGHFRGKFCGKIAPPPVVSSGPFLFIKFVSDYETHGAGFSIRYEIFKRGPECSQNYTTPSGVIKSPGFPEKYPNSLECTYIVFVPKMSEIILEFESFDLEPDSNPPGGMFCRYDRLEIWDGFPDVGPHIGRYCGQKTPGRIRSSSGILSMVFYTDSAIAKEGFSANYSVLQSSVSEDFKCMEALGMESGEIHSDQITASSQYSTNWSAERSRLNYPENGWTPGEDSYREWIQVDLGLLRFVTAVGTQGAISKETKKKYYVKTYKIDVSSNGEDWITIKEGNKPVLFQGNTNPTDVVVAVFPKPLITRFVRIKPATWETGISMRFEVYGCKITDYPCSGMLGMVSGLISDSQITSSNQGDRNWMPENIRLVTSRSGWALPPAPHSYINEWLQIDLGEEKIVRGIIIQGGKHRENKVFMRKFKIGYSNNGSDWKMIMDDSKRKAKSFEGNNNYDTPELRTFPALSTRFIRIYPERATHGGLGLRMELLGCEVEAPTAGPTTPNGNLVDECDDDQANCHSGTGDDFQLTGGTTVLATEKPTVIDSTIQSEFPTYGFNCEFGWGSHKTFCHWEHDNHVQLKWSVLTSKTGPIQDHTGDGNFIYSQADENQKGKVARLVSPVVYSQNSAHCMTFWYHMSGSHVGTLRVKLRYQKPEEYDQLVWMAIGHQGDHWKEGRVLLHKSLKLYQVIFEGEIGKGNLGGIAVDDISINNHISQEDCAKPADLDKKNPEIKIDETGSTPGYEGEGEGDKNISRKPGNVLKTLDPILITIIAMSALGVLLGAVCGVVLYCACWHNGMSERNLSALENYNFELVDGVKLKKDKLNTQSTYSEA
Tn7 DDE FP: inhibitors of Tn7 peptide binding to fibrin DD(E), primary screen, biochemical, fluorescence polarization, human fibrin, Tn7 probe. Fibrinogen beta chain (Homo sapiens), P02675. FP displacement of FITC-Tn7 peptide from fibrin DD(E); 0% = median of compound wells per plate. inhibition, % at 8.3 µM. 370,000 tested, 0.13% active. AID 720508, 2013;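 active = inhibition above the mean of compounds falling within the control limits plus 3 SD of them, cut at about 14% in these data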;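 also: 0% = plate median of compound wells and 100% = 10 µM Aha-Tn7 peptide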
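Assay system: Human fibrin DD(E) protein | Medium: Tris buffer with calcium and detergent, pH 7.8 | Reagent: 0.1 µM fluorescent Tn7 | Compound dosing: Single point at 8.3 µM | Times: 10 min preincubation, 3 h with tracer, room temperature | Detection: Fluorescence polarization of the labelled Tn7 tracer | Controls: Aha-Tn7 high control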
Tn6 DDE FP: inhibitors of Tn6 peptide binding to fibrin DD(E), primary screen, biochemical, fluorescence polarization, human fibrin, Tn6 probe. Fibrinogen beta chain (Homo sapiens), P02675. Fibrin DD(E) TRITC-Tn6 fluorescence polarization displacement. inhibition, % at 8.3 µM. 370,000 tested, 0.21% active;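 active = inhibition above a per-campaign cutoff: mean of compounds within control limits plus 3 SD, cut at about 15% in these data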;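 also: 0% = median of all compound wells on the plate and 100% = blocking peptide control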
* marks the source's active call; other numbers are inactive results; . = not tested or not shown; + = active, no number. Rows were chosen to be rich in hits. Some 1.3% of all compounds tested hit in one or more screens of this group.

SMILES | aDG glyco up | NRP1-CendR mod | Tn7 DDE FP | Tn6 DDE FP
COC(=O)C1N[C@@H]([C@@H](NC(=O)COc2ccccc2)C(=O)Nc2ccc(OC)cc2)SC1(C)C (some centres not stated) | 0 | 18 | 8 | 8
CC(C)(C)OC(=O)N1CCC2CCN(CCc3ccccc3)CC21 (configuration not stated) | . | . | 3 | 4
O=C(CN1C(=O)NC(Cc2ccccc2)C1=O)Nc1ccc(OC(F)(F)F)cc1 (configuration not stated) | 0 | 34* | -7 | 2
O=C(Cn1[nH]c(=O)c2ccccc2c1=O)OCC(=O)c1ccc(F)cc1 | 0 | -1 | 5 | 0
O=C(CCN1CCN(c2ccccc2)CC1)NNC(=O)Cc1ccccc1Cl | 0 | 37* | 1 | 5
N/C(=N\OC(=O)c1cccs1)C1(c2ccc(Cl)cc2Cl)CC1 | 0 | 37* | -2 | 1
Cn1nccc1C(=O)Nc1ccc(Cl)cc1 | 0 | -17 | 4 | 2
COc1ccc(C(N)c2csc(Nc3cc(Oc4ccccc4)ncn3)n2)cc1 (configuration not stated) | 2 | -4 | -1 | 8
CCOC(=O)[C@]12CCC=C1N(Cc1ccc3c(c1)OCO3)C(=O)[C@H](CC(=O)NCc1ccc(C)o1)C2 | 0 | 7 | -1 | -12
CC(=O)Nc1nc2[nH]ccc2c(=O)[nH]1 | 0 | 9 | -4 | 9
O=C(C[n+]1ccccc1)N/N=C/c1ccccc1Cl | 0 | 26* | 5 | -3
O=C1c2ccc(Cl)cc2S(=O)(=O)c2cccc(C(=O)N3CCC(Cc4ccccc4)CC3)c21 | 0 | 26* | -4 | 9
O=C(O)c1cccc(S(=O)(=O)Nc2ccccc2Cc2ccccc2)c1 | 0 | 2 | 1 | 0
COc1cccc(CN2CCC(n3nccc3NC(=O)C3CC3)CC2)c1 | 0 | -2 | -4 | -3
CC(C)NC(=O)C1(C)CSCC(=O)N1Cc1ccco1 (configuration not stated) | 1 | 0 | 0 | 0
CCC(=O)OCCCN1CCC2(CCC(c3ccccc3)CC2)C1=O (configuration not stated) | . | . | 1 | 1
Cc1cc(C)cc(NC2=NCC(=O)N2Cc2ccccc2)c1 | 0 | 35* | 1 | 4
CCOc1ccc(NC(=O)CSc2nnc(COc3c(C)cccc3C)o2)cc1 | 0 | 24* | 4 | -8
CC(C)=CCNc1ncnc2c1c(C#N)cn2C1OC(CO)C(O)C1O (configuration not stated) | 0 | 26* | 1 | 6
Cc1cccc(C)c1NC(=O)CSc1nnc(-c2ccoc2C)n1CCc1ccccc1 | 0 | 21* | -2 | -2
COc1ccc2cc3cc(C(=O)Nc4ccc(F)cc4)sc3nc2c1 | . | . | 7 | -13
CC(=O)C[C@H](O)CC(=O)[C@H]1OC(=O)[C@H](C)C/C=C\Cc2ccccc21 | 0 | 25* | -7 | 2
C=CCNC(=O)CN(C(=O)Cc1cccc(OC(F)(F)F)c1)c1cccc(Br)c1 | . | . | -1 | -3
CCCCOc1ccc(C(=O)NC2CCCCN(C)C2=O)cc1 (configuration not stated) | . | . | -5 | -5
CCCN(CC(=O)Nc1cc(C)on1)CC(=O)Nc1ccc(F)c(F)c1F | 0 | 23* | -2 | 5
COC(=O)C1=C(C)NC(=S)NC1c1ccc(Br)cc1 (configuration not stated) | . | . | 0 | -1
COc1ccc(NC(=O)C(C)Sc2ccccc2)cc1 (configuration not stated) | 0 | 42* | 5 | 4
Cc1c(-n2c(CN3C(=O)c4ccccc4C3=O)nc3ccccc3c2=O)c(=O)n(-c2ccccc2)n1C | 0 | 26* | 1 | 5

Compound activity (PubChem BioAssay)
